Experimental data taken from ChEMBL document CHEMBL3865784 (Eur J Med Chem, 2016).

What was measured:
[1] = Cytotoxicity against human HCT116 cells expressing NQO1 assessed as reduction in cell viability after 72 hrs by MTT assay; format: functional, cell-based; conditions: HCT-116, 72 h
Summary of the method: (§1)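 Cancer lines from NCI, grown in RPMI 1640 with 10% FBS, 2 mM L-glutamine, penicillin/streptomycin, 37 °C, 5% CO2; seeded 0.1 × 10^6 cells/well (HL-60) or 0.7 × 10^5 cells/well (solid tumours). Compounds in DMSO, final 0.1% v/v; DMSO vehicle as negative control.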

[2] = Cytotoxicity against human MDA-MB-435 cells overexpressing NQO1 assessed as reduction in cell viability after 72 hrs by MTT assay; format: functional, cell-based; conditions: MDA-MB-435, 72 h; summary of the method: as §1
[3] = Cytotoxicity against human OVCAR8 cells overexpressing NQO1 assessed as reduction in cell viability after 72 hrs by MTT assay; format: functional, cell-based; conditions: OVCAR-8, 72 h; summary of the method: as §1
[4] = Cytotoxicity against NQO1-deficient human PBMC assessed as reduction in cell viability after 72 hrs by MTT assay; format: toxicity, cell-based; conditions: human
[5] = Cytotoxicity against NQO1-deficient chinese hamster V79 cells assessed as reduction in cell viability after 72 hrs by MTT assay; format: toxicity, cell-based, Cricetulus griseus; conditions: Chinese hamster, NQO1-deficient V79 cells
[6] = Cytotoxicity against NQO1-deficient mouse L929 cells assessed as reduction in cell viability after 72 hrs by MTT assay; format: toxicity, cell-based; conditions: mouse, NQO1-deficient L929 cells

COc1cccc2c1C(=O)c1c(O)c3c(c(O)c1C2=O)C[C@@](O)(C(=O)CO)C[C@@H]3O[C@H]1C[C@H](N)[C@H](O)[C@H](C)O1 [DOXORUBICIN]
IC50 [1]: 150 nM
IC50 [2]: 960 nM
IC50 [3]: 410 nM
IC50 at 72 h [4]: 550 nM
IC50 at 72 h [5]: 280 nM
IC50 at 72 h [6]: 230 nM
